In ChEMBL document CHEMBL1145824, “Simplified discodermolide analogues: synthesis and biological evaluation of 4-epi-7-dehydroxy-14,16-didemethyl-(+)-discodermolides as microtubule-stabilizing agents” (J Med Chem, 2003) one finds IC50, GI50 and Activity data, which are given here for 19 molecules.

Some results are limits rather than exact numbers.

One experiment deals with A549. The experiment in a line: Antiproliferative potency determined as inhibitory concentration against A549 cells. In kind it is functional, cell-based. The following applies: Homo sapiens. Summed up:
(§1)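 MTS growth-inhibition assay. Cells seeded at 500-2000/well, attached and grown 48 h, then given agent or vehicle (4% DMSO) for 72 h continuous exposure. A time-zero plate was read. Initial 5-fold dilution screen, then 2-fold dilutions (five concentrations) centred on the estimated GI50, in quadruplicate. Read-out A490 minus A630 with phenazine methanesulfonate as electron acceptor. Mean ± SD, N = 4 over 10 concentrations.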

Another experiment deals with 2008. The experiment is described as follows: Inhibitory concentration against 2008 (ovarian) cells. It is filed as functional. The settings on record: Homo sapiens. An outline of the steps:
(§2)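 Cells plated at 500-2000/well, allowed to attach and grow 48 h, then exposed continuously for 72 h to vehicle (4% DMSO) or agent. Initial screen at 5-fold dilutions; GI50 then set by a repeat screen of five 2-fold dilutions centred on the estimate, in quadruplicate. A time-zero plate was included. Cell number was read by MTS/phenazine methanesulfonate absorbance (490 minus 630 nm). Values are means ± SD, N=4.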

For another experiment, the system named is tubulin (Bos taurus). The experiment is described as follows: Percent assembly of bovine brain tubulin induced by compound at 10 uM versus that caused by 10 uM paclitaxel.
A further experiment has as its system PC-3. The experiment is described as follows: Inhibitory concentration against PC3 (prostate) cells. The following applies: Homo sapiens. In kind it is functional. An outline of the steps: as §2
Experiment [1] in a line: Percent competition for binding to preformed microtubules by 4 uM as against 2 uM of 3[H]paclitaxel. In kind it is functional. Summed up:
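Microtubules preformed from 2 µM bovine brain tubulin with 20 µM ddGTP in monosodium glutamate, 30 min at 37 °C. Then 2 µM [3H]paclitaxel plus 4 µM agent (final concentrations) was added for 30 min at 37 °C. Samples were centrifuged at 14000 rpm for 20 min at room temperature, and supernatant radioactivity was counted. Bound = total minus free, normalized to the no-inhibitor control.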

Experiment [2] in a line: Inhibitory concentration against […] (breast) cells. In kind it is functional. The following applies: Homo sapiens. An outline of the steps: as §2
Experiment [3] can be described thus: Antiproliferative potency determined as inhibitory concentration against MG63 cells. In kind it is functional, cell-based. The following applies: Homo sapiens, MG-63. An outline of the steps: as §1

In the experiment with A549, `C=C/C=C\C(C)C(OC(N)=O)[C@@H](C)[C@H](O)C(C)C/C(C)=C\C(C)[C@@H](O)[C@@H](C)/C=C\C(C[C@@H]1OC(=O)[C@H](C)[C@@H](O)[C@H]1C)OC(C)=O` (stereo partly drawn) displayed an IC50 of 0.8 nM. This lies in the sub-nanomolar range.
`C=C/C=C\C(C)C(OC(N)=O)[C@@H](C)[C@H](O)[C@@H](C)C/C(C)=C\C(C)[C@@H](O)[C@@H](C)/C=C\C(O)C[C@@H]1OC(=O)C(C)=C[C@H]1C` (stereo partly drawn) returned an IC50 with A549 of 1.8 nM. This IC50 lies about 2.2-fold higher than the previous one.
Turning to `C=C/C=C\[C@H](C)[C@H](OC(N)=O)[C@@H](C)[C@H](O)CC/C=C\C(C)[C@@H](O)[C@@H](C)/C=C\CC[C@@H]1OC(=O)[C@H](C)[C@@H](OCOC)[C@@H]1C` (stereo partly drawn), the GI50 in the experiment with 2008 turned out to be 650 nM; with PC-3, 1800 nM; in experiment [2], 870 nM. Moreover, the Activity was found to be 27% in the experiment on tubulin (Bos taurus) and 57% in experiment [1].
Regarding `C=C/C=C\[C@H](C)[C@H](OC(N)=O)[C@@H](C)[C@H](O)CC/C=C\C(C)[C@@H](O)[C@@H](C)/C=C\CC[C@@H]1OC(=O)[C@H](C)[C@@H](O)[C@@H]1C` (stereo partly drawn), the GI50 was 5200 nM with 2008, 7500 nM in the experiment on PC-3 and 2100 nM in experiment [2]. Further, the results for the Activity (in the experiment with tubulin (Bos taurus); in experiment [1]) were 11% and 21%, respectively.
In turn, `C=C/C=C\C(C)C(OC(N)=O)[C@@H](C)[C@H](OC(C)=O)C(C)C/C(C)=C\C(C)[C@@H](O)[C@@H](C)/C=C\C(O)C[C@@H]1OC(=O)[C@H](C)[C@@H](OC(C)=O)[C@H]1C` (stereo partly drawn) had an IC50 in the experiment with A549 of 524 nM.
Consider `CC(=O)O[C@H]1C(=O)[C@@]2(C)[C@H]([C@H](OC(=O)c3ccccc3)[C@]3(O)C[C@H](OC(=O)[C@H](O)[C@@H](NC(=O)c4ccccc4)c4ccccc4)C(C)=C1C3(C)C)[C@]1(OC(C)=O)CO[C@@H]1C[C@@H]2O` [PACLITAXEL], for which the values for the GI50 (in the experiment with 2008; with PC-3; in experiment [2]) were 9.2 nM, 15 nM and 2.4 nM, respectively. Also, the figures for the Activity (with tubulin (Bos taurus); in experiment [1]) were 100% and 37%, respectively. 1.4 nM corresponded to half-maximal inhibition in the experiment with A549 (IC50).
In the experiment on A549, `C=C/C=C\C(C)C(OC(N)=O)[C@@H](C)[C@H](O)[C@@H](C)C/C=C/C(C)[C@@H](O)[C@@H](C)/C=C\C(O)C[C@@H]1OC(=O)C(C)[C@@H](O)[C@H]1C` (stereo partly drawn) registered an IC50 of 485 nM.
The same measure, in the same setting: for `C=C/C=C\C(C)C(OC(N)=O)[C@@H](C)[C@H](O)[C@@H](C)C/C=C\C(C)[C@@H](O)[C@@H](C)/C=C\C(O)C[C@@H]1OC(=O)C(C)[C@@H](O)[C@H]1C` (stereo partly drawn) the value was 7.8 nM.
Consider `C=C/C=C\C(C)C(OC(N)=O)[C@@H](C)[C@H](O)[C@@H](C)C/C(C)=C\C(C)[C@@H](O)[C@@H](C)/C=C\CC[C@@H]1OC(=O)C=C[C@H]1C` (stereo partly drawn), for which, in the experiment on A549, it took 11.4 nM to reach half-maximal inhibition (IC50).
For the molecule `C=C/C=C\C(C)C(OC(N)=O)[C@@H](C)[C@H](O)[C@@H](C)C/C(C)=C\C(C)[C@@H](O)[C@@H](C)/C=C\C(O)C[C@@H]1OC(=O)[C@H](C)[C@@H](O)[C@H]1C` (stereo partly drawn), the figures for the IC50 (in experiment [3]; in the experiment with A549) were 6 nM and 3.8 nM, respectively. For the same molecule, the values for the GI50 (with 2008; in the experiment on PC-3; in experiment [2]) were 72 nM, 67 nM and 16 nM, respectively. Moreover, the Activity with tubulin (Bos taurus) is over 100%; in experiment [1] it was 64%.
In the case of `C=C/C=C\C(C)C(OC(N)=O)[C@@H](C)[C@H](O)C(C)C/C(C)=C\C(C)[C@@H](O)[C@@H](C)/C=C\C(C[C@@H]1OC(=O)[C@H](C)[C@@H](OC(C)=O)[C@H]1C)OC(C)=O` (stereo partly drawn), in the experiment on A549, the IC50 was found to be 0.8 nM.
`CCCCCC(C)(C)[C@H](OC(N)=O)[C@@H](C)[C@H](O)CC/C=C\C(C)[C@@H](O)[C@@H](C)/C=C\CC[C@@H]1O[C@@H](OC)[C@H](C)[C@@H](OCOC)[C@@H]1C` (stereo partly drawn): the results for the GI50 (with 2008; in the experiment with PC-3; in experiment [2]) were 42000 nM, 38000 nM and 23000 nM, respectively. The Activity worked out at 9% in the experiment on tubulin (Bos taurus) and 15% in experiment [1].
Take `C=C/C=C\C(C)C(OC(N)=O)[C@@H](C)[C@H](O)C(C)C/C(C)=C\C(C)[C@@H](O)[C@@H](C)/C=C\C(O)C[C@@H]1OC(=O)[C@H](C)[C@@H](OC(C)=O)[C@H]1C` (stereo partly drawn): the IC50 in the experiment on A549 was 3.8 nM.
`C=C/C=C\[C@H](C)[C@H](OC(N)=O)[C@@H](C)[C@H](O)CC/C=C\C(C)[C@@H](O)[C@@H](C)/C=C\CC[C@@H]1O[C@@H](OC)[C@H](C)[C@@H](OCOC)[C@@H]1C` (stereo partly drawn): the GI50 amounted to 4700 nM with 2008, 15000 nM in the experiment on PC-3 and 3400 nM in experiment [2]. For the same molecule, the values for the Activity (in the experiment on tubulin (Bos taurus); in experiment [1]) were 11% and 19%, respectively.
As for `C=C/C=C\C(C)C(OC(N)=O)[C@@H](C)[C@H](O)CC/C(C)=C\C(C)[C@@H](O)[C@@H](C)/C=C\C(O)C[C@@H]1OC(=O)[C@H](C)[C@@H](O)[C@H]1C` (stereo partly drawn), the IC50 in experiment [3] was 10 nM.
With `COCO[C@H]1[C@@H](C)[C@H](CC/C=C\[C@H](C)[C@H](O)[C@@H](C)/C=C\CC[C@@H](O)[C@H](C)COC(N)=O)OC(=O)[C@@H]1C`, the GI50 was over 50000 nM in the experiment with 2008, over 50000 nM with PC-3 and 30000 nM in experiment [2]. Further, the Activity with tubulin (Bos taurus) was under 5%; in experiment [1], 13%.
With `C=C/C=C\[C@H](C)[C@H](OC(N)=O)[C@@H](C)[C@H](O)[C@@H](C)C/C(C)=C\[C@H](C)[C@@H](O)[C@@H](C)/C=C\[C@@H](O)C[C@@H]1OC(=O)[C@H](C)[C@@H](O)[C@H]1C` [DISERMOLIDE], the GI50 with 2008 is 1500 nM; with PC-3, 3000 nM; in experiment [2], 2600 nM. Besides, the Activity was found to be 14% with tubulin (Bos taurus) and 32% in experiment [1].
Consider `CCCCCC[C@H](OC(N)=O)[C@@H](C)[C@H](O)CC/C=C\C(C)[C@@H](O)[C@@H](C)/C=C\CC[C@@H]1O[C@@H](OC)[C@H](C)[C@@H](OCOC)[C@@H]1C` (stereo partly drawn), for which the figures for the GI50 (with 2008; in the experiment on PC-3; in experiment [2]) were 29000 nM, over 50000 nM and 24000 nM, respectively. For the same molecule, the figures for the Activity (in the experiment on tubulin (Bos taurus); in experiment [1]) were 6% and 9%, respectively.
In the experiment on A549, `C=C/C=C\C(C)C(OC(N)=O)[C@@H](C)[C@H](O)C(C)C/C(C)=C\C(C)[C@@H](OC(C)=O)[C@@H](C)/C=C\C(O)C[C@@H]1OC(=O)[C@H](C)[C@@H](OC(C)=O)[C@H]1C` (stereo partly drawn) had an IC50 of 164 nM.
